Experimental data gathered from unrelated publications.
Protocols differ between the studies behind these lines. Values after ≈ are worked out from the molar mass of the structure shown.

| SMILES | target or system | test | conditions | quantity | value |
| --- | --- | --- | --- | --- | --- |
| O=C1NN=C(N=Cc2ccc(O)cc2O)C1=NNn1c(-c2ccccc2)nc2ccccc2c1=O | Trichophyton rubrum | microbial growth, broth dilution |  | MIC | 53.5 µM (≈ 25 µg/mL) |
| Cc1[nH]c(C)c(C(F)(F)F)c(=O)c1-c1ccc(Oc2ccc(OC(F)(F)F)cc2)cc1 | HEK293 | cell growth or viability |  | IC50 | > 10 µM |
| COc1ccc(-c2nc3ncccn3c2NC(C)(C)CC(C)(C)C)cc1O | Leishmania amazonensis | parasite growth, MTT | 72 h, promastigote | IC50 | > 100 µM |
| COc1ccc([S+]([O-])c2ccccc2)c(OC)c1OC (stereo not shown) | Leishmania braziliensis | parasite growth, MTT | 24 h, promastigote | IC50 | 62.6 µM |
| COc1ccc(Nc2c(-c3ccc4c(c3)OCO4)nc3ncccn23)cc1 | Leishmania amazonensis | parasite growth, MTT | 72 h, promastigote | IC50 | > 100 µM |
| c1ccc(-c2ccc(CNCC3(N4CCCC4)COC3)o2)cc1 | T98G | cell growth or viability | 30 µM, 48 h | viability | 74.2% |
| Cc1[nH]cc(Br)c(=O)c1-c1ccc(Oc2ccccc2)cc1 | HEK293 | cell growth or viability |  | IC50 | > 10 µM |
| CC1=NN(CNC(=O)c2ccccc2)C(=O)C1=NNn1c(-c2ccccc2)nc2ccccc2c1=O | Trichophyton rubrum | microbial growth, broth dilution |  | MIC | 104 µM (≈ 49.8 µg/mL) |
| CN1CCCC(CN2CCN(Cc3ccc(-c4cccc(-c5nc6ccccc6[nH]5)c4)cc3)CC2)C1 (stereo not shown) | HEK293 | cell growth or viability |  | IC50 | > 10 µM |
| O=C1NN=C(N=Cc2ccc(O)c(O)c2)C1=NNn1c(-c2ccccc2)nc2ccccc2c1=O | Trichophyton rubrum | microbial growth, broth dilution |  | MIC | 107 µM (≈ 50 µg/mL) |
| COc1ccc([S+]([O-])c2ccc(OC)c(OC)c2OC)cc1 (stereo not shown) | Leishmania braziliensis | parasite growth, MTT | promastigote | IC50 | 15 µM |
| Clc1ccccc1-c1ccc(CNCC2(N3CCCC3)COC2)o1 | GBM6 | cell growth or viability | 30 µM, 48 h | viability | 80.6% |
| Cc1ccc(/C=C2/SC(=Nc3ccccc3)NC2=O)c(C)c1 | HEK293 | cell growth or viability |  | IC50 | > 10 µM |
| COc1ccc(-c2ccc(-c3ccc(C(=N)N)nc3)s2)cc1Cl | NCI-H322M | cell growth or viability, SRB |  | GI50 | 1.67 µM |
| COc1ccc(Oc2ccc(-c3c(C)[nH]c(C)c(Cl)c3=O)cc2)cc1 | HEK293 | cell growth or viability |  | IC50 | > 10 µM |
| CCCCc1nc2ncccn2c1NC(C)(C)CC(C)(C)C | Leishmania amazonensis | parasite growth, MTT | 72 h, promastigote | IC50 | 47.8 µM |
